Measured values taken from paper PMC11913021 (Journal of Medicinal Chemistry, 2024).
Where “and” joins values, the source holds several entries; their conditions need not be identical. Equal entries are not always repeated.

Tests used:
F614A mutant PLD1 = biological target: T1, F614A mutant PLD1 (Homo sapiens, UniProt Q13393, F652A); assay: PLD activity assay in F614A mutant PLD1-transfected cells; type: cell-based
T1 sequence (Q13393 1-1036 isoform Q13393-2 F614A): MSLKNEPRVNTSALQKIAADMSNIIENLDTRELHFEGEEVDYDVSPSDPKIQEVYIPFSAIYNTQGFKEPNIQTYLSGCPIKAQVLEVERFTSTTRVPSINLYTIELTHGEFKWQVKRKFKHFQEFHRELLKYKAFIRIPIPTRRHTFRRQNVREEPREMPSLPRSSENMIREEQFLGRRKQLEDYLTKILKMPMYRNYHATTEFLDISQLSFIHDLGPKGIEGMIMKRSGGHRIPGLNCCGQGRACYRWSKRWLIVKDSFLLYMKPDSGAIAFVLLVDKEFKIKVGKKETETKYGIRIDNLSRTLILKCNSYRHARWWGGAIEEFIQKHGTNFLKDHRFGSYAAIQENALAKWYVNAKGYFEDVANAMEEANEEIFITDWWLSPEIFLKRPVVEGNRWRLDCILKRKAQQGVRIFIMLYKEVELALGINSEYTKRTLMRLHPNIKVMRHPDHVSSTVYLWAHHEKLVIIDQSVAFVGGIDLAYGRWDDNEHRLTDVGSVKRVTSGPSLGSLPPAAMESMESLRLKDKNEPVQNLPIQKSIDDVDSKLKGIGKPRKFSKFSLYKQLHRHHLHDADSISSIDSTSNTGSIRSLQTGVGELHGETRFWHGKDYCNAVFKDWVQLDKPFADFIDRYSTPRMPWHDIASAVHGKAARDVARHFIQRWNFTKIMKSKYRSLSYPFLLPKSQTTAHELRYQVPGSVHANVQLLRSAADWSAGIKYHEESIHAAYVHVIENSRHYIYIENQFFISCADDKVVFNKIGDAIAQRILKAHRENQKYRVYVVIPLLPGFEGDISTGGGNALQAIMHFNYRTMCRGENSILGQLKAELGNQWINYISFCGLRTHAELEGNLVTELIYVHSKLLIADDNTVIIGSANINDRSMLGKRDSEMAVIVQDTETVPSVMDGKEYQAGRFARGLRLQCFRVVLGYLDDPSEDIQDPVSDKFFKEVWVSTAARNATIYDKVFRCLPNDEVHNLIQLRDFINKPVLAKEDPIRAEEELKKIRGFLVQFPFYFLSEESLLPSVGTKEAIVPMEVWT

PLD = PLD activity inhibition in A549 cells; type: cell-based; settings: read-out: IC50 for PLD inhibition
HCT116 cells = assay: WST-1 cell viability assay, HCT116; type: cell-based; settings: read-out: IC50 of viability; HCT116, WST-1, 48 h
In short: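 Cells grown in DMEM or RPMI 1640 with 10% FBS and 1% penicillin/streptomycin at 37 °C, 5% CO2. Seeded at 5 × 10^3 cells/well and held 24 h at 37 °C, then exposed to test compound for 48 h. WST-1 absorbance was read at 450 nm, in triplicate. IC50 was taken as the concentration giving 50% growth inhibition versus control.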

A549 cells = assay: Cell apoptosis assay; type: cell-based; settings: flow cytometry and caspase-3 activity assay
In short: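 Apoptosis detected by Annexin V-FITC staining and flow cytometry. For caspase-3, cells were grown to about 40% density and given test compound, or the inhibitor Ac-DEVD-CHO, at 10 μM for 48 h. After a PBS wash, 1 μM NucView 488 caspase-3 substrate was added for 30 min at RT, then 1 μM Hoechst 33342. Both fluorescences were read on a plate reader.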

[1] = system: EGFR-RAS-mediated signaling pathways; assay: Immunoblot of RAS downstream molecules in EGF-stimulated A549 cells; type: cell-based
In short: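 Lysates made in passive buffer with protease and phosphatase inhibitor cocktail, boiled 5 min, then separated by SDS-PAGE and transferred to PVDF. Membranes blocked in TBS-T with 5% BSA and probed overnight at 4 °C for phospho- and total Akt, ERK and IκBα. HRP-conjugated secondary antibodies and chemiluminescence were used for detection.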

LLC mouse lung cells = assay: LLC lung cancer syngeneic model in C57BL/6 mice; type: in vivo
In short: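 Male C57BL/6 mice (6 weeks old) received 3 × 10^5 LLC cells in PBS subcutaneously in the flank. From day 7 they were randomised to vehicle PO daily or test compound 10 mg/kg PO every other day, for 3 weeks. Tumour IHC used citrate antigen retrieval, blocking with 0.3% H2O2 and 2.5% horse serum, primary antibodies overnight at 4 °C, HRP/ABC with DAB, and hematoxylin counterstain. CD163 was assessed by immunofluorescence.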

[2] = tumor tissue immunofluorescence

## N-(3,5-Bis(trifluoromethyl)phenyl)-3-(1H-indol-3-yl)propanamide [3r]
F614A mutant PLD1
  PLD activity: did not significantly inhibit
PLD
  IC50: 1.97 µM
HCT116 cells
  IC50: 29 µM and 29.1 µM
A549 cells
  apoptosis of A549 cells: induced
[1]
  phospho-Akt, phospho-ERK, and phospho-IkBα levels: markedly reduced
LLC mouse lung cells; 10 mg/kg PO every other day, C57BL/6, LLC
  tumor formation: significantly attenuated
LLC mouse lung cells; IHC
  apoptosis in tumor tissue (active caspase 3 IHC): enhanced
  proliferation in tumor tissue (Ki67 IHC): reduced
LLC mouse lung cells; tumor tissue IHC
  expression of ’eat-me’ signals (calreticulin): increased
  levels of RAS and downstream molecules (p-ERK, p-Akt, p-IKBα): decreased
  levels of ’don’t eat-me’ signals (CD47, CD24, PD-L1): reduced
LLC mouse lung cells; [2]
  population of CD4^+ and IL-17^+ Th17 cells: increased
  population of CD80^+ pro-inflammatory M1 macrophages: increased
  population of CD163^+ anti-inflammatory M2 macrophages: decreased
  population of cytotoxic CD8^+ T cells: increased
LLC mouse lung cells; tumor-bearing mice vs vehicle
  size and weight of the spleen: recovered
